Laboratory results: ChEMBL document CHEMBL5058577, “EUbOPEN Chemogenomics Library 2 (Multiplex)” (2022)

Tested on: Fibroblast
Test: Multiplex assay against human fibroblast
Format: toxicity, cell-based
Method in brief: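 Imaging took place on a CQ1 microscope at 37°C and 5% CO2 once compound had been added to live cells stained at seeding with Hoechst33342, BioTracker Green Microtubule Cytoskeleton Dye, MitoTracker Red and Annexin V Alexa Fluor 680. CellPathfinder machine-learning gating classed cells as Hoechst high-intensity objects or normal cells, classed normal cells as having healthy, pyknosed or fragmented nuclei, and classed pyknosed cells as mitotic or apoptotic. Tubulin, mitochondrial-mass and membrane-permeability phenotypes are per cents of the healthy-nucleus cells.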

[1] = 12 h, 1 µM, compound concentration 1 uM, replicate 1
[2] = 12 h, 1 µM, compound concentration 1 uM, replicate 2
[3] = 12 h, 10 µM, compound concentration 10 uM, replicate 1
[4] = 12 h, 10 µM, compound concentration 10 uM, replicate 2
[5] = 24 h, 1 µM, compound concentration 1 uM, replicate 1
[6] = 24 h, 1 µM, compound concentration 1 uM, replicate 2
[7] = 24 h, 10 µM, compound concentration 10 uM, replicate 1
[8] = 24 h, 10 µM, compound concentration 10 uM, replicate 2
[9] = 48 h, 1 µM, compound concentration 1 uM, replicate 1
[10] = 48 h, 1 µM, compound concentration 1 uM, replicate 2
[11] = 48 h, 10 µM, compound concentration 10 uM, replicate 1
[12] = 48 h, 10 µM, compound concentration 10 uM, replicate 2

Nc1nc(-c2ccco2)c2cnn(Cc3ccccc3F)c2n1
Population Apoptotic (%) [1]: 50% | Population Fragmented Nuclei (%) [1]: 10% | Population Healthy Nuclei (%) [1]: 78% | Population Hoechst High Intensity Objects (%) [1]: 0% | Population Membrane Permeable-Phenotype (%) [1]: 1% | Population Mitochondria Different-Phenotype (%) [1]: 2% | Population Mitotic Cells (%) [1]: 50% | Population Normal (%) [1]: 99% | Population Pyknosed Nuclei (%) [1]: 11% | Population Tubulin-Different-Phenotype (%) [1]: 26% | Total Cell Count [1]: 189 | Population Apoptotic (%) [2]: 45% | Population Fragmented Nuclei (%) [2]: 31% | Population Healthy Nuclei (%) [2]: 50% | Population Hoechst High Intensity Objects (%) [2]: 6% | Population Membrane Permeable-Phenotype (%) [2]: 2% | Population Mitochondria Different-Phenotype (%) [2]: 5% | Population Mitotic Cells (%) [2]: 54% | Population Normal (%) [2]: 93% | Population Pyknosed Nuclei (%) [2]: 17% | Population Tubulin-Different-Phenotype (%) [2]: 42% | Total Cell Count [2]: 144 | Population Apoptotic (%) [3]: 54% | Population Fragmented Nuclei (%) [3]: 16% | Population Healthy Nuclei (%) [3]: 61% | Population Hoechst High Intensity Objects (%) [3]: 8% | Population Membrane Permeable-Phenotype (%) [3]: 0% | Population Mitochondria Different-Phenotype (%) [3]: 7% | Population Mitotic Cells (%) [3]: 45% | Population Normal (%) [3]: 91% | Population Pyknosed Nuclei (%) [3]: 21% | Population Tubulin-Different-Phenotype (%) [3]: 38% | Total Cell Count [3]: 123 | Population Apoptotic (%) [4]: 47% | Population Fragmented Nuclei (%) [4]: 39% | Population Healthy Nuclei (%) [4]: 44% | Population Hoechst High Intensity Objects (%) [4]: 10% | Population Membrane Permeable-Phenotype (%) [4]: 5% | Population Mitochondria Different-Phenotype (%) [4]: 13% | Population Mitotic Cells (%) [4]: 52% | Population Normal (%) [4]: 89% | Population Pyknosed Nuclei (%) [4]: 16% | Population Tubulin-Different-Phenotype (%) [4]: 51% | Total Cell Count [4]: 147 | Population Apoptotic (%) [5]: 50% | Population Fragmented Nuclei (%) [5]: 9% | Population Healthy Nuclei (%) [5]: 82% | Population Hoechst High Intensity Objects (%) [5]: 0% | Population Membrane Permeable-Phenotype (%) [5]: 0% | Population Mitochondria Different-Phenotype (%) [5]: 2% | Population Mitotic Cells (%) [5]: 50% | Population Normal (%) [5]: 100% | Population Pyknosed Nuclei (%) [5]: 7% | Population Tubulin-Different-Phenotype (%) [5]: 24% | Total Cell Count [5]: 180 | Population Apoptotic (%) [6]: 56% | Population Fragmented Nuclei (%) [6]: 29% | Population Healthy Nuclei (%) [6]: 53% | Population Hoechst High Intensity Objects (%) [6]: 6% | Population Membrane Permeable-Phenotype (%) [6]: 4% | Population Mitochondria Different-Phenotype (%) [6]: 5% | Population Mitotic Cells (%) [6]: 43% | Population Normal (%) [6]: 93% | Population Pyknosed Nuclei (%) [6]: 17% | Population Tubulin-Different-Phenotype (%) [6]: 37% | Total Cell Count [6]: 139 | Population Apoptotic (%) [7]: 70% | Population Fragmented Nuclei (%) [7]: 19% | Population Healthy Nuclei (%) [7]: 66% | Population Hoechst High Intensity Objects (%) [7]: 6% | Population Membrane Permeable-Phenotype (%) [7]: 1% | Population Mitochondria Different-Phenotype (%) [7]: 8% | Population Mitotic Cells (%) [7]: 29% | Population Normal (%) [7]: 93% | Population Pyknosed Nuclei (%) [7]: 14% | Population Tubulin-Different-Phenotype (%) [7]: 39% | Total Cell Count [7]: 127 | Population Apoptotic (%) [8]: 43% | Population Fragmented Nuclei (%) [8]: 43% | Population Healthy Nuclei (%) [8]: 44% | Population Hoechst High Intensity Objects (%) [8]: 8% | Population Membrane Permeable-Phenotype (%) [8]: 15% | Population Mitochondria Different-Phenotype (%) [8]: 5% | Population Mitotic Cells (%) [8]: 56% | Population Normal (%) [8]: 91% | Population Pyknosed Nuclei (%) [8]: 11% | Population Tubulin-Different-Phenotype (%) [8]: 46% | Total Cell Count [8]: 147 | Population Apoptotic (%) [9]: 45% | Population Fragmented Nuclei (%) [9]: 16% | Population Healthy Nuclei (%) [9]: 77% | Population Hoechst High Intensity Objects (%) [9]: 3% | Population Membrane Permeable-Phenotype (%) [9]: 2% | Population Mitochondria Different-Phenotype (%) [9]: 1% | Population Mitotic Cells (%) [9]: 54% | Population Normal (%) [9]: 96% | Population Pyknosed Nuclei (%) [9]: 6% | Population Tubulin-Different-Phenotype (%) [9]: 26% | Total Cell Count [9]: 182 | Population Apoptotic (%) [10]: 57% | Population Fragmented Nuclei (%) [10]: 41% | Population Healthy Nuclei (%) [10]: 48% | Population Hoechst High Intensity Objects (%) [10]: 6% | Population Membrane Permeable-Phenotype (%) [10]: 4% | Population Mitochondria Different-Phenotype (%) [10]: 9% | Population Mitotic Cells (%) [10]: 42% | Population Normal (%) [10]: 93% | Population Pyknosed Nuclei (%) [10]: 10% | Population Tubulin-Different-Phenotype (%) [10]: 37% | Total Cell Count [10]: 147 | Population Apoptotic (%) [11]: 80% | Population Fragmented Nuclei (%) [11]: 25% | Population Healthy Nuclei (%) [11]: 65% | Population Hoechst High Intensity Objects (%) [11]: 9% | Population Membrane Permeable-Phenotype (%) [11]: 0% | Population Mitochondria Different-Phenotype (%) [11]: 10% | Population Mitotic Cells (%) [11]: 20% | Population Normal (%) [11]: 90% | Population Pyknosed Nuclei (%) [11]: 9% | Population Tubulin-Different-Phenotype (%) [11]: 27% | Total Cell Count [11]: 115 | Population Apoptotic (%) [12]: 50% | Population Fragmented Nuclei (%) [12]: 50% | Population Healthy Nuclei (%) [12]: 38% | Population Hoechst High Intensity Objects (%) [12]: 5% | Population Membrane Permeable-Phenotype (%) [12]: 16% | Population Mitotic Cells (%) [12]: 50% | Population Normal (%) [12]: 94% | Population Pyknosed Nuclei (%) [12]: 10% | Population Tubulin-Different-Phenotype (%) [12]: 51% | Total Cell Count [12]: 155
